One experiment concerns the target Tubulin (Sus scrofa, UniProt P02554+P02550). The experiment is described as follows: Inhibition of porcine brain tubulin polymerization.
A further experiment has as its system MDA-MB-231. As to the kind of experiment: Cytotoxicity against hormone-independent human MDA-MB-231 cells assessed as growth inhibition by MTS assay. The class given is functional, cell-based. An outline of the steps: (§1)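 Cells seeded at 2,500 per well and exposed to a range of compound concentrations. Read-out is the MTS assay […]. IC50 is the mean of 3 independent experiments, each run in triplicate.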
(Tetrazolium assays rely on reduction of a dye to a coloured formazan, in cell work by metabolically active cells.)

In the next experiment the test system is PC-3. As to the kind of experiment: Cytotoxicity against hormone-independent human PC3 cells assessed as growth inhibition by MTS assay. The experiment is classed as functional, cell-based. An outline of the steps: as §1

From ChEMBL document CHEMBL2401665, “Design, synthesis and biological studies of novel tubulin inhibitors” (Bioorg Med Chem Lett, 2013) come the findings set out here.

A word on the IC50: it is the concentration that inhibits the measured activity by half.

For `COc1ccc2c(c1)[nH]c(=O)n2Cc1cc(OC)c(OC)c(OC)c1`, the 50% inhibitory concentration (IC50) on Tubulin was 16400 nM; with MDA-MB-231, 52.8 nM; in the experiment with PC-3, 44.2 nM.

As for `COc1ccc2c(c1)n(C)c(=O)n2Cc1cc(OC)c(OC)c(OC)c1`, the IC50 was above 40000 nM on Tubulin, 3030 nM in the experiment with MDA-MB-231 and 555 nM in the experiment on PC-3.

Turning to `COc1ccc2c(c1)[nH]c(=O)n2C(=O)c1cc(OC)c(OC)c(OC)c1`, the IC50 on Tubulin was determined as 19140 nM; with MDA-MB-231, 108 nM; with PC-3, 126 nM.

In the case of `COc1ccc2c(c1)oc(=O)n2Cc1cc(OC)c(OC)c(OC)c1`, the IC50 at Tubulin was above 40000 nM; with MDA-MB-231 it was 4520 nM; in the experiment with PC-3, 4490 nM.

Consider `COc1ccc2c(c1)oc(=O)n2C(=O)c1cc(OC)c(OC)c(OC)c1`, for which the IC50 in the experiment with MDA-MB-231 and in the experiment on PC-3 was above 20000 nM in each case.

Consider `COc1ccc2c(c1)C(=O)C(=O)N2Cc1cc(OC)c(OC)c(OC)c1`, for which the 50% inhibitory concentration (IC50) entry on Tubulin is “ND(Insoluble)”; in the experiment on MDA-MB-231, 935 nM; with PC-3, 318 nM.

On to `COc1ccc2c(c1)CC(=O)N2Cc1cc(OC)c(OC)c(OC)c1`, for which the values for the IC50 against Tubulin, in the experiment on MDA-MB-231 and in the experiment on PC-3 were 31200 nM, 193 nM and 165 nM, respectively.

Turning to `COc1ccc2c(c1)NC(=O)/C2=C/c1cc(OC)c(OC)c(OC)c1`, the IC50 in the experiment on MDA-MB-231 came out at 0.88 nM.
